Laboratory results reported in ChEMBL document CHEMBL5625166, “Disulfide-incorporated lipid prodrugs of cidofovir: Synthesis, antiviral activity, and release mechanism” (Eur J Med Chem, 2023).

Tests used:
[1] = tested on: A549; assay: Cytotoxicity against human A549 cells incubated for 72 hrs by neutral red based spectrophotometric analysis; type: toxicity, cell-based; settings: a549, 72 h
Method in brief: (§1)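 Cells seeded at 3 × 10^4 cells/well and grown 24 h at 37 °C, 5% CO2. Two-fold compound dilutions starting at 200.0 μM applied for 72 h. Neutral red (40 μg/mL) added for 4 h, cells washed and destained in ethanol/acetic acid. OD read at 540 nm against cell-free blanks. CC50 from triplicates.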

[2] = tested on: Vaccinia virus; assay: Antiviral activity against VACV infected in A549 cells assessed as reduction in cytopathic effect incubated for 96 hrs by neutral red based spectrophotometric analysis; type: functional, organism-based; settings: Orthopoxvirus vaccinia, A549, 96 h
[3] = tested on: Vaccinia virus; assay: Antiviral activity against VACV infected in Vero cells assessed as reduction in cytopathic effect incubated for 96 hrs by neutral red based spectrophotometric analysis; type: functional, organism-based; settings: Orthopoxvirus vaccinia
[4] = Therapeutic index, ratio of CC50 for African green monkey Vero cells to IC50 for VAVC infected in african green monkey Vero cells; type: toxicity; settings: read-out: Ratio CC50/IC50
[5] = tested on: Human adenovirus 5; assay: Antiviral activity against AdV5 infected in A549 cells assessed as reduction in cytopathic effect incubated for 72 hrs by neutral red based spectrophotometric analysis; type: functional, organism-based; settings: Human mastadenovirus C, A549, 72 h
[6] = Therapeutic index, ratio of CC50 for human A549 cells to IC50 for VAVC infected in human A549 cells; type: toxicity, cell-based; settings: read-out: Ratio CC50/IC50
[7] = Cytotoxicity against African green monkey Vero cells incubated for 72 hrs by neutral red based spectrophotometric analysis; type: toxicity, cell-based; settings: chlorocebus sabaeus; method in brief: as §1
[8] = Therapeutic index, ratio of CC50 for human A549 cells to IC50 for AdV5 infected in human A549 cells; type: toxicity, cell-based; settings: read-out: Ratio CC50/IC50
[9] = tested on: Lipid bilayer; assay: Induction of micelles formation in PBS at pH 7.4 by TEM analysis; type: physicochemical; settings: buffer
Method in brief: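 Conjugates at 50.0 μM in pH 7.4 phosphate buffer, imaged by transmission electron microscopy for micelle formation.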

[10] = Stability of the compound in phosphate buffer at pH 7.4 assessed as compound remaining measured upto 400 mins in presence of GSH by HPLC method; type: physicochemical; settings: for Stability: buffer, pH 7.4, 6.667 h
[11] = Stability in SGF assessed as remaining compound after 120 mins; type: ADME; settings: read-out: Stability
Method in brief: (§2)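 Incubated in simulated gastric fluid at 37 °C, remaining compound measured at 120 min.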

[12] = Stability of the compound in SIF assessed as remaining compound after 360 mins; type: ADME; settings: read-out: Stability
Method in brief: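 Incubated in simulated intestinal fluid at 37 °C, remaining compound measured at 360 min.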

[13] = Stability in human plasma assessed as half life; type: ADME, cell-free
Method in brief: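 Incubated in pooled human plasma at 37 °C, half-life determined.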

[14] = Stability of the compound in SGF after 120 mins; type: ADME; settings: simulated gi fluid, 2 h; method in brief: as §2
[15] = tested on: Human adenovirus 5; assay: Potency index, ratio of BCV IC50 to test compound IC50 for antiviral activity against AdV5 infected in A549 cells assessed as reduction in cytopathic effect incubated for 72 hrs by neutral red based spectrophotometric analysis; type: functional
[16] = Stability of the compound in phosphate buffer at pH 7.4 assessed as compound remaining measured after 360 mins in presence of GSH by HPLC method; type: physicochemical; settings: phosphate buffer with GSH, read-out: Stability
Method in brief: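 Conjugate incubated with 20 mM GSH in pH 7.4 phosphate buffer at 37 °C. Percent remaining monitored by HPLC over time, up to 360 min.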

| Structure (SMILES) | CC50 [1] [µM] | IC50 [2] [nM] | IC50 [3] [nM] | selectivity ratio [4] | IC50 [5] [nM] | selectivity ratio [6] | CC50 [7] [µM] | selectivity ratio [8] | Activity [9] | remaining at 6.667 h ([10]; phosphate buffer with GSH, pH 7.4, read-out: Stability) [%] | remaining at 2 h [11] [%] | remaining at 6 h [12] [%] | t1/2 [13] [h] | Stability [14] | Ratio IC50 [15] | Stability [10] | remaining at 6 h [16] [%] |
| --- | --- | --- | --- | --- | --- | --- | --- | --- | --- | --- | --- | --- | --- | --- | --- | --- | --- |
| CCCCCCCCCCCCSSCCCOP(=O)(O)CO[C@H](CO)Cn1ccc(N)nc1=O | 47.6 | 2020 | 6540 | 5.09 | 1260 | 23.5 | 33.3 | 37.7 | – | – | – | – | – | – | – | – | – |
| CCCCCCCCCCCCCCCCSSCCCOP(=O)(O)CO[C@H](CO)Cn1ccc(N)nc1=O | 46.7 | 401 | 274 | 46.3 | 300 | 116 | 12.7 | 156 | – | – | – | – | – | – | – | – | – |
| CCCCCCCCCCCCSSCCCCOP(=O)(O)CO[C@H](CO)Cn1ccc(N)nc1=O | 80.6 | 1050 | 861 | 40.6 | 255 | 76.8 | 35 | 317 | – | – | – | – | – | – | – | – | – |
| CCCCCCCCSSCCCCCCOP(=O)(O)CO[C@H](CO)Cn1ccc(N)nc1=O | > 200 | > 50000 | 49300 | > 4.05 | – | > 4 | > 200 | – | – | – | – | – | – | – | – | – | – |
| CCCCCCCCCCCCCCCCSSCCOP(=O)(O)CO[C@H](CO)Cn1ccc(N)nc1=O.N | 8.69 | 90 | 68 | 37.7 | 157 | 96.1 | 2.58 | 55.2 | Active | 81 | 68 | > 90 | 3.237 | – | – | – | – |
| CCCCCCCCCCCCCCCCSSCCCCOP(=O)(O)CO[C@H](CO)Cn1ccc(N)nc1=O.N | 31 | 1650 | 304 | 41 | 134 | 18.8 | 12.5 | 232 | Active | – | – | > 90 | 4.375 | Stable | 2 | – | – |
| CCCCCCCCCCSSCCOP(=O)(O)CO[C@H](CO)Cn1ccc(N)nc1=O | 65.2 | 6270 | 2490 | 32.7 | 12500 | 10.4 | 81.3 | 5.2 | – | – | – | – | – | – | – | – | – |
| CCCCCCCCCCSSCCCCOP(=O)(O)CO[C@H](CO)Cn1ccc(N)nc1=O | 162 | 45700 | 40600 | 2.36 | – | 3.55 | 95.8 | – | – | – | – | – | – | – | – | – | – |
| CCCCCCCCCCCCCCSSCCCCCCOP(=O)(O)CO[C@H](CO)Cn1ccc(N)nc1=O.N | 80.8 | 593 | 549 | 15.6 | 274 | 136 | 8.56 | 295 | Active | – | – | – | – | – | – | Stable | – |
| CCCCCCCCCCSSCCCCCCOP(=O)(O)CO[C@H](CO)Cn1ccc(N)nc1=O | 194 | 4290 | 6270 | 18.4 | 2310 | 45.2 | 115 | 83.9 | – | – | – | – | – | – | – | – | – |
| CCCCCCCCCCCCSSCCCCCCOP(=O)(O)CO[C@H](CO)Cn1ccc(N)nc1=O.N | 134 | 838 | 854 | 17.8 | 185 | 160 | 15.2 | 725 | – | – | – | > 90 | 4.45 | Stable | – | – | – |
| CCCCCCCCCCCCCCSSCCCCOP(=O)(O)CO[C@H](CO)Cn1ccc(N)nc1=O.N | 44.3 | 599 | 517 | 35 | 384 | 74 | 18.1 | 115 | – | – | – | – | – | – | – | Stable | – |
| CCCCCCCCCCCCSSCCOP(=O)(O)CO[C@H](CO)Cn1ccc(N)nc1=O | 47 | 217 | 365 | 39.2 | 795 | 216 | 14.3 | 59.1 | – | – | – | – | – | – | – | – | – |
| CCCCCCCCCCCCCCSSCCCOP(=O)(O)CO[C@H](CO)Cn1ccc(N)nc1=O.N | 50.7 | 223 | 283 | 49.3 | 548 | 227 | 13.9 | 92.6 | – | – | – | – | – | – | – | Stable | – |
| CCCCCCCCCCCCCCSSCCOP(=O)(O)CO[C@H](CO)Cn1ccc(N)nc1=O.N | 14.7 | 79 | 96 | 68 | 157 | 186 | 6.53 | 93.7 | Active | – | 77 | > 90 | 2.144 | – | – | – | 13 |
| CCCCCCCCCCCCCCCCCCSSCCCOP(=O)(O)CO[C@H](CO)Cn1ccc(N)nc1=O | 32.3 | 724 | 436 | 22.7 | 1860 | 44.6 | 9.87 | 17.3 | – | – | – | – | – | – | – | – | – |
| CCCCCCCCCCSSCCCOP(=O)(O)CO[C@H](CO)Cn1ccc(N)nc1=O | 130 | 22000 | 31500 | 5.77 | – | 5.91 | 182 | – | – | – | – | – | – | – | – | – | – |
| CCCCCCCCCCCCCCCCOCCCOP(=O)(O)CO[C@H](CO)Cn1ccc(N)nc1=O [BRINCIDOFOVIR] | 20.1 | 300 | 196 | 70.7 | 245 | 67 | 13.9 | 81.8 | – | – | 43 | > 90 | > 24 | – | – | – | – |
